Where two headings read alike, the source gives them in different places.
What was measured:
[1] = test system: CNS neurons in mixed retinal culture; conditions: ref Geiger et al., 2002; cited from earlier work
[2] = Superoxide detection by EPR with spin trap DEPMPO; format: biochemical; conditions: for reducing activity by EPR spectroscopy: converts superoxide adduct of the spin trap to hydroxyl adduct; for effect on EPR spectra of superoxide adduct of DEPMPO: xanthine/xanthine oxidase
Outline: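 Superoxide is generated from hypoxanthine (200 μM) and xanthine oxidase (0.0025 U/mL) with the spin trap DEPMPO present. A hydroxyl-adduct reference spectrum comes from a Fenton reaction: FeSO4 (100 μM), diethylenetriaminepentaacetic acid (100 μM) and H2O2 (1 mM) with DEPMPO (100 mM). Superoxide- and hydroxyl-DEPMPO adducts are recorded by EPR at room temperature, 9.85 GHz.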

[3] = Cell-free disulfide reduction of DTNB; format: biochemical; conditions: for reduction of disulfides in cell-free assays: non-deprotected (borane-complexed) forms
[4] = Accelerated stability of solid compound by HPLC; format: physicochemical
[5] = over 72 hours, HPLC
[6] = Superoxide scavenging, xanthine/xanthine oxidase with hydroethidine fluorescence; format: biochemical; conditions: 1, 10, 100 μM, compared to PEG-SOD control
[7] = test system: RGCs and retinal endothelial cells; conditions: ref Schlieve et al., 2006; cited from earlier work
RGC-5 cells = format: cell-based; conditions: one hour, DSSA alone 22.3 ± 0.2, mean ± SEM of 3 experiments
[8] = octanol/water, room temperature
rat [9] = conditions: rat optic nerve transection; ref Almasieh et al., 2011; cited from earlier work
rat [10] = conditions: rat experimental glaucoma; ref Almasieh et al., 2011; cited from earlier work
rats [11] = conditions: ref Hampton Research, 2016, cited from earlier work
rats [12] = conditions: ref Swanson et al., 2005; cited from earlier work
neurons after axotomy = conditions: in vivo; ref Geiger et al., 2002; cited from earlier work

## O[C@@H](CS)[C@@H](O)CS (racemic) [DTT, dithiothreitol]
[1]
  in vitro survival of CNS neurons: can increase in vitro survival

## COC(=O)CCP(CCC(=O)OC)c1ccccc1 [P1, bis(3-propionic acid methyl ester) phenylphosphine]
[2]
  reducing activity by EPR spectroscopy: strong reducing activity
  effect on EPR spectra of superoxide adduct of DEPMPO: did not diminish the spectra of superoxide

## COC(=O)CCP(c1ccccc1)c1ccccc1 [P2, (3-propionic acid methyl ester)diphenylphosphine]
[2]
  reducing activity by EPR spectroscopy: strong reducing activity
  effect on EPR spectra of superoxide adduct of DEPMPO: did not diminish the spectra of superoxide

## [BH3-][P+](CCC(=O)OC)(c1ccccc1)c1ccccc1 [PB2, (3-propionic acid methyl ester) diphenylphosphine-borane complex]
[3]; borane removed with DABCO, pH 7, compared with DTT and TCEP
  reducing capability towards DTNB: reduced disulfides more effectively than DTT or TCEP
[3]
  reduction of disulfides in cell-free assays: did not reduce disulfides
[4]; 20°C, extrapolation using the Arrhenius equation
  calculated half-life: 18 years
[4]; 40°C, 37 days
  peak area, % of control: 100%
[4]; 40°C, 125 days
  peak area, % of control: 86%
[4]; 60°C, 37 days
  peak area, % of control: 100%
[4]; 60°C, 125 days
  peak area, % of control: 14%
[5]
  solubility in water: 3.7 µM
[6]
  superoxide scavenging (2-hydroxyethidium fluorescence): did not appreciably scavenge superoxide
[7]
  no toxicity up to (concentration): 100 µM
RGC-5 cells; 10 μM
  mean cell fluorescence intensity (DSSA-1): 36.6 ± 0.2
[8]
  log Poct/wat: 1.1
Rat [9]
  neuroprotection in vivo: neuroprotective
Rat [10]
  neuroprotection in vivo: neuroprotective

## O=C(O)CCP(CCC(=O)O)CCC(=O)O [TCEP, tris(2-carboxyethyl)phosphine]
Rats [11]; i.p injection
  LD50: greater than 1024 mg/kg
Rats [11]; rats dosed orally
  LD50: 3500 mg/kg
Rats [12]
  neuronal death after optic nerve crush: prevents neuronal death
RGC-5 cells; 1 mM
  mean cell fluorescence intensity (DSSA-1): 25.6 ± 0.2
Neurons after axotomy
  neuronal death after axotomy: prevents neuronal death

## bis(3-propionic acid methyl ester) phenylphosphine-borane complex [PB1]
[3]
  reduction of disulfides in cell-free assays: did not reduce disulfides
[4]; 40°C, 37 days
  peak area, % of control: 80%
[4]; 40°C, 125 days
  peak area, % of control: 58%
[4]; 60°C, 37 days
  peak area, % of control: 72%
[4]; 60°C, 125 days
  peak area, % of control: 12%
[6]
  superoxide scavenging (2-hydroxyethidium fluorescence): did not appreciably scavenge superoxide
RGC-5 cells; 10 μM
  mean cell fluorescence intensity (DSSA-1): 26.7 ± 0.3
Rat [9]
  neuroprotection in vivo: neuroprotective
Rat [10]
  neuroprotection in vivo: neuroprotective
